Measured values as given in ChEMBL document CHEMBL1138555, “N-acylated and N,N'-diacylated imidazolidine-2-thione derivatives and N,N'-diacylated tetrahydropyrimidine-2(1H)-thione analogues: synthesis and antiproliferative activity” (Eur J Med Chem, 2009).

How the values were obtained:
MT4 = test: Antiproliferative activity against human MT4 cells assessed as reduction of growth by MTT assay; assay type: functional, cell-based
Summary of the method: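 MT-4 lymphoblastoid T cells (ATCC) in RPMI 1640 with 10% FCS, penicillin/streptomycin, checked for mycoplasma. 1 × 10⁴ mock-infected cells per well with serial dilutions from a 100 mM DMSO stock. Incubated 4 days at 37 °C, viable cells counted by MTT. IC50 versus untreated controls by linear regression. Mean of three separate experiments.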

HL-60(TB) = test: Growth inhibition of human HL-60(TB) cells after 48 hrs by sulforhodamine B assay; assay type: functional; settings: HL-60, 48 h
Summary of the method: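 NCI 60-cell-line screen protocol: cells exposed to compound at five 10-fold dilutions from 10^-4 to 10^-8 M for the last 48 h of a 72 h incubation. Sulforhodamine B protein assay estimated viability/growth. GI50 (50% growth inhibition) derived; where not reached or exceeded, reported as greater or less than the highest or lowest concentration tested.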

K562 = test: Growth inhibition of human K562 cells after 48 hrs by sulforhodamine B assay; assay type: functional; settings: K562, 48 h
Summary of the method: (§1)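 NCI screen panel. Five 10-fold concentrations from 10^-4 to 10^-8 M. Exposure for the last 48 h of a 72 h incubation. Growth estimated by sulforhodamine B protein assay. GI50 is the concentration giving 50% growth inhibition. Where that level was not reached or was exceeded, the value is given as above or below the highest or lowest concentration tested.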

MOLT-4 = test: Growth inhibition of human MOLT4 cells after 48 hrs by sulforhodamine B assay; assay type: functional; settings: MOLT-4, 48 h; summary of the method: as §1
[1] = Growth inhibition of human […] cells after 48 hrs by sulforhodamine B assay; assay type: functional; summary of the method: as §1
SR = test: Growth inhibition of human SR cells after 48 hrs by sulforhodamine B assay; assay type: functional
Summary of the method: (§2)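 NCI in vitro panel screen. Compounds tested at five 10-fold dilutions, 10^-4 to 10^-8 M. Cells in 96-well plates were exposed for the last 48 h of a 72 h incubation. Viability/growth was read by sulforhodamine B protein assay. GI50 is the concentration giving 50% growth inhibition. Values beyond the tested range are reported as greater or less than the maximum or minimum concentration.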

A549 = test: Growth inhibition of human A549 cells after 48 hrs by sulforhodamine B assay; assay type: functional; settings: A549, 48 h; summary of the method: as §1
EKVX = test: Growth inhibition of human EKVX cells after 48 hrs by sulforhodamine B assay; assay type: functional; summary of the method: as §1
HOP-62 = test: Growth inhibition of human HOP62 cells after 48 hrs by sulforhodamine B assay; assay type: functional; settings: HOP-62, 48 h; summary of the method: as §1
HOP-92 = test: Growth inhibition of human HOP92 cells after 48 hrs by sulforhodamine B assay; assay type: functional; settings: HOP-92, 48 h; summary of the method: as §1
NCI-H23 = test: Growth inhibition of human NCI-H23 cells after 48 hrs by sulforhodamine B assay; assay type: functional; settings: NCI-H23, 48 h; summary of the method: as §1
NCI-H322M = test: Growth inhibition of human NCI-H322M cells after 48 hrs by sulforhodamine B assay; assay type: functional; summary of the method: as §1
NCI-H460 = test: Growth inhibition of human NCI-H460 cells after 48 hrs by sulforhodamine B assay; assay type: functional; settings: NCI-H460, 48 h; summary of the method: as §1
COLO 205 = test: Growth inhibition of human COLO205 cells after 48 hrs by sulforhodamine B assay; assay type: functional; settings: COLO 205, 48 h; summary of the method: as §1
HCT-116 = test: Growth inhibition of human HCT116 cells after 48 hrs by sulforhodamine B assay; assay type: functional; settings: HCT-116, 48 h; summary of the method: as §1
HCT-15 = test: Growth inhibition of human HCT15 cells after 48 hrs by sulforhodamine B assay; assay type: functional; settings: HCT-15, 48 h; summary of the method: as §1
HT-29 = test: Growth inhibition of human HT-29 cells after 48 hrs by sulforhodamine B assay; assay type: functional; settings: HT-29, 48 h; summary of the method: as §1
KM12 = test: Growth inhibition of human KM12 cells after 48 hrs by sulforhodamine B assay; assay type: functional; settings: KM12, 48 h; summary of the method: as §1
SW-620 = test: Growth inhibition of human SW620 cells after 48 hrs by sulforhodamine B assay; assay type: functional; settings: SW-620, 48 h; summary of the method: as §2
SF-268 = test: Growth inhibition of human SF268 cells after 48 hrs by sulforhodamine B assay; assay type: functional; settings: SF-268, 48 h; summary of the method: as §1
SF-295 = test: Growth inhibition of human SF295 cells after 48 hrs by sulforhodamine B assay; assay type: functional; settings: SF-295, 48 h; summary of the method: as §1
SNB-19 = test: Growth inhibition of human SNB19 cells after 48 hrs by sulforhodamine B assay; assay type: functional; settings: SNB-19, 48 h; summary of the method: as §2
SNB-75 = test: Growth inhibition of human SNB75 cells after 48 hrs by sulforhodamine B assay; assay type: functional; settings: SNB-75, 48 h; summary of the method: as §2
U-251 = test: Growth inhibition of human U251 cells after 48 hrs by sulforhodamine B assay; assay type: functional; settings: U-251, 48 h; summary of the method: as §2
LOX IMVI = test: Growth inhibition of human LOXIMVI cells after 48 hrs by sulforhodamine B assay; assay type: functional; summary of the method: as §1
Malme-3M = test: Growth inhibition of human MALME-3M cells after 48 hrs by sulforhodamine B assay; assay type: functional; summary of the method: as §1
M14 = test: Growth inhibition of human M14 cells after 48 hrs by sulforhodamine B assay; assay type: functional; settings: M14, 48 h; summary of the method: as §1
SK-MEL-2 = test: Growth inhibition of human SK-MEL-2 cells after 48 hrs by sulforhodamine B assay; assay type: functional; settings: SK-MEL-2, 48 h; summary of the method: as §1
SK-MEL-28 = test: Growth inhibition of human SK-MEL-28 cells after 48 hrs by sulforhodamine B assay; assay type: functional; settings: SK-MEL-28, 48 h; summary of the method: as §1
SK-MEL-5 = test: Growth inhibition of human SK-MEL-5 cells after 48 hrs by sulforhodamine B assay; assay type: functional; settings: SK-MEL-5, 48 h; summary of the method: as §1
UACC-257 = test: Growth inhibition of human UACC257 cells after 48 hrs by sulforhodamine B assay; assay type: functional; settings: UACC-257, 48 h; summary of the method: as §2
UACC-62 = test: Growth inhibition of human UACC62 cells after 48 hrs by sulforhodamine B assay; assay type: functional; settings: UACC-62, 48 h; summary of the method: as §2
IGROV-1 = test: Growth inhibition of human IGROV1 cells after 48 hrs by sulforhodamine B assay; assay type: functional; settings: IGROV-1, 48 h; summary of the method: as §1
OVCAR-3 = test: Growth inhibition of human OVCAR-3 cells after 48 hrs by sulforhodamine B assay; assay type: functional; settings: OVCAR-3, 48 h; summary of the method: as §1
OVCAR-4 = test: Growth inhibition of human OVCAR4 cells after 48 hrs by sulforhodamine B assay; assay type: functional; settings: OVCAR-4, 48 h; summary of the method: as §1
OVCAR-8 = test: Growth inhibition of human OVCAR8 cells after 48 hrs by sulforhodamine B assay; assay type: functional; settings: OVCAR-8, 48 h; summary of the method: as §1
SK-OV-3 = test: Growth inhibition of human SKOV3 cells after 48 hrs by sulforhodamine B assay; assay type: functional; settings: SK-OV-3, 48 h; summary of the method: as §1
786-0 = test: Growth inhibition of human 786-0 cells after 48 hrs by sulforhodamine B assay; assay type: functional; settings: 786-0, 48 h; summary of the method: as §1
ACHN = test: Growth inhibition of human ACHN cells after 48 hrs by sulforhodamine B assay; assay type: functional; summary of the method: as §1
CAKI-1 = test: Growth inhibition of human Caki1 cells after 48 hrs by sulforhodamine B assay; assay type: functional; settings: CAKI-1, 48 h; summary of the method: as §1
RXF 393 = test: Growth inhibition of human RXF393 cells after 48 hrs by sulforhodamine B assay; assay type: functional; settings: RXF 393, 48 h; summary of the method: as §1
SN12C = test: Growth inhibition of human SN12C cells after 48 hrs by sulforhodamine B assay; assay type: functional; summary of the method: as §2
TK-10 = test: Growth inhibition of human TK10 cells after 48 hrs by sulforhodamine B assay; assay type: functional; settings: TK-10, 48 h; summary of the method: as §2
UO-31 = test: Growth inhibition of human UO31 cells after 48 hrs by sulforhodamine B assay; assay type: functional; settings: UO-31, 48 h; summary of the method: as §2
PC-3 = test: Growth inhibition of human PC3 cells after 48 hrs by sulforhodamine B assay; assay type: functional; settings: PC-3, 48 h; summary of the method: as §1
DU-145 = test: Growth inhibition of human DU145 cells after 48 hrs by sulforhodamine B assay; assay type: functional; settings: DU-145, 48 h; summary of the method: as §1
NCI/ADR-RES = test: Growth inhibition of human NCI/ADR-RES cells after 48 hrs by sulforhodamine B assay; assay type: functional; summary of the method: as §1
MDA-MB-231 = test: Growth inhibition of human MDA-MB-231 cells after 48 hrs by sulforhodamine B assay; assay type: functional; settings: MDA-MB-231, 48 h; summary of the method: as §1
MDA-MB-435 = test: Growth inhibition of human MDA-MB-435 cells after 48 hrs by sulforhodamine B assay; assay type: functional; settings: MDA-MB-435, 48 h; summary of the method: as §1
BT-549 = test: Growth inhibition of human BT549 cells after 48 hrs by sulforhodamine B assay; assay type: functional; settings: BT-549, 48 h; summary of the method: as §1
T47D = test: Growth inhibition of human T47D cells after 48 hrs by sulforhodamine B assay; assay type: functional; summary of the method: as §2

COC(=O)/C(C#N)=C/N1CCN(C(=O)c2ccco2)C1=S
IC50 (MT4): 5 µM | GI50 (HL-60(TB)): 6.9 µM | GI50 (K562): 3.7 µM | GI50 (MOLT-4): 7.4 µM | GI50 [1]: 3.3 µM | GI50 (SR): 2.1 µM | GI50 (A549): 14.6 µM | GI50 (EKVX): 10.2 µM | GI50 (HOP-62): 22.3 µM | GI50 (HOP-92): 14 µM | GI50 (NCI-H23): 13.2 µM | GI50 (NCI-H322M): 14 µM | GI50 (NCI-H460): 2.5 µM | GI50 (COLO 205): 31.7 µM | GI50 (HCT-116): 4 µM | GI50 (HCT-15): 3 µM | GI50 (HT-29): 12.2 µM | GI50 (KM12): 3.3 µM | GI50 (SW-620): 5.2 µM | GI50 (SF-268): 4.8 µM | GI50 (SF-295): 26 µM | GI50 (SNB-19): 54.9 µM | GI50 (SNB-75): 15.5 µM | GI50 (U-251): 6.8 µM | GI50 (LOX IMVI): 2.4 µM | GI50 (Malme-3M): 32.7 µM | GI50 (M14): 6.4 µM | GI50 (SK-MEL-2): 2.9 µM | GI50 (SK-MEL-28): 13 µM | GI50 (SK-MEL-5): 14.8 µM | GI50 (UACC-257): 5.9 µM | GI50 (UACC-62): 10.8 µM | GI50 (IGROV-1): 6.2 µM | GI50 (OVCAR-3): 4.9 µM | GI50 (OVCAR-4): 23.3 µM | GI50 (OVCAR-8): 15.5 µM | GI50 (SK-OV-3): 28.2 µM | GI50 (786-0): 6.3 µM | GI50 (ACHN): 4.8 µM | GI50 (CAKI-1): 3.4 µM | GI50 (RXF 393): 3.1 µM | GI50 (SN12C): 3.7 µM | GI50 (TK-10): 3.6 µM | GI50 (UO-31): 5.2 µM | GI50 (PC-3): 6.8 µM | GI50 (DU-145): 3.5 µM | GI50 (NCI/ADR-RES): 24 µM | GI50 (MDA-MB-231): 4.2 µM | GI50 (MDA-MB-435): 6.8 µM | GI50 (BT-549): 4.2 µM | GI50 (T47D): 4.6 µM
